This passage reports IC50 and inhibition results from ChEMBL document CHEMBL1124660, “Synthesis and in vitro aldose reductase inhibitory activity of compounds containing an N-acylglycine moiety” (J Med Chem, 1989).

As usually defined, the pIC50 is −log10 of the IC50, conventionally taken in molar units. Higher therefore signals a low IC50. The inhibition is the drop in the measured response relative to a control, in per cent.

pIC50: −log10 of the molar value.

The target in test [1] is T1, Aldo-keto reductase family 1 member B1 (Rattus norvegicus, UniProt P07943). Description: Inhibition of aldose reductase from rat lens. Value ranges from 5 - 97. The gist of the method: (§1)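 Rat lens aldose reductase was the 40% ammonium sulfate supernatant. Assay at 30 °C in 0.1 M phosphate, pH 6.2, with 0.104 mM NADPH and 10 mM DL-glyceraldehyde, following NADPH decrease at 340 nm over 3.0 min. At least four inhibitor concentrations, three or more determinations each.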

Test [2] has as its target Aldo-keto reductase family 1 member B1 (Rattus norvegicus) (UniProt P07943). Description: Compound was evaluated at 100 uM for the ability to inhibit partially purified aldose reductase obtained from rat lens. An outline of the steps:
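Enzyme: 40%-saturation ammonium sulfate supernatant from homogenized rat lenses, diluted so the control rate was about 0.0100 absorbance/min. Reaction at 30 °C in 0.1 M phosphate, pH 6.2, with 0.104 mM NADPH and 10 mM DL-glyceraldehyde, started by substrate. NADPH loss was read at 340 nm for 3.0 min after a 1.0 min lag. Percent inhibition at 100 µM was taken against the substrate-only control.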

The target of test [3] is T1, Aldo-keto reductase family 1 member B1. As to the kind of experiment: Inhibition of aldose reductase from rat lens. Value ranges from 0.3 - 2.3. An outline of the steps:
as §1

The target is the same in test [4]. As to the kind of experiment: Inhibition of aldose reductase from rat lens. Value ranges from 300 - 1100. The gist of the method:
as §1

The target is the same in test [5]. As to the kind of experiment: Inhibition of aldose reductase from rat lens. Value ranges from 25-64. The gist of the method: as §1
Test [6] shares this target. As to the kind of experiment: Inhibition of aldose reductase from rat lens. Value ranges from 8.5 - 410. The gist of the method: as §1
Test [7] has the same target. As to the kind of experiment: Inhibition of aldose reductase from rat lens. Value ranges from 10 - 42. The gist of the method: as §1
For test [8] the target is unchanged. Description: Inhibition of aldose reductase from rat lens. Value ranges from 1.0 - 34. An outline of the steps:
as §1

For test [9] the target is unchanged. As to the kind of experiment: Inhibition of aldose reductase from rat lens. Value ranges from 110 - 430. An outline of the steps:
as §1

Test [10] has the same target. Description: Inhibition of aldose reductase from rat lens. Value ranges from 17 - 720. The gist of the method:
as §1

Test [11] has the same target. Description: Inhibition of aldose reductase from rat lens. Value ranges from 0.1 - 7. The gist of the method: as §1
Test [12] shares this target. As to the kind of experiment: Inhibition of aldose reductase from rat lens. Value ranges from 6 - 14. The gist of the method:
as §1

For test [13] the target is unchanged. Description: Inhibition of aldose reductase from rat lens. Value ranges from 7 - 33. The gist of the method: as §1
The target is the same in test [14]. Description: Inhibition of aldose reductase from rat lens. Value ranges from 300 - 2000. The gist of the method:
as §1

For test [15] the target is unchanged. As to the kind of experiment: Inhibition of aldose reductase from rat lens. Value ranges from 16 - 360. An outline of the steps:
as §1

Test [16] has the same target. Description: Inhibition of aldose reductase from rat lens. Value ranges from 9 - 69. An outline of the steps:
as §1

Test [17] has the same target. Description: Inhibition of aldose reductase from rat lens. Value ranges from 20 - 160. An outline of the steps:
as §1

For test [18] the target is unchanged. As to the kind of experiment: Inhibition of aldose reductase from rat lens. Value ranges from 10 - 130. An outline of the steps:
as §1

Test [19] has the same target. Description: Inhibition of aldose reductase from rat lens. Value ranges from 3 - 300. The gist of the method: as §1
The target is the same in test [20]. As to the kind of experiment: Inhibition of aldose reductase from rat lens. Value ranges from 0.15 - 3.3. An outline of the steps:
as §1

The target is the same in test [21]. Description: Inhibition of aldose reductase from rat lens. Value ranges from 0.5 - 16. The gist of the method: as §1
The target is the same in test [22]. Description: Inhibition of aldose reductase from rat lens. Value ranges from 7 - 130. An outline of the steps: as §1
Test [23] has the same target. As to the kind of experiment: Inhibition of aldose reductase from rat lens. Value ranges from 0.02 -0.64. An outline of the steps:
as §1

The target is the same in test [24]. Description: Inhibition of aldose reductase from rat lens. Value ranges from 1.5 - 16. The gist of the method:
as §1

Test [25] has the same target. Description: Inhibition of aldose reductase from rat lens. Value ranges from 40 - 680. The gist of the method:
as §1

The target is the same in test [26]. As to the kind of experiment: Inhibition of aldose reductase from rat lens. Value ranges from 35-160. The gist of the method:
as §1

The target is the same in test [27]. Description: Inhibition of aldose reductase from rat lens. Value ranges from 0.6 - 47. The gist of the method: as §1
Test [28] has the same target. Description: Inhibition of aldose reductase from rat lens. Value ranges from 4.9 - 23. An outline of the steps:
as §1

Test [29] has the same target. As to the kind of experiment: Inhibition of aldose reductase from rat lens. Value ranges from 32 - 110. The gist of the method:
as §1

Test [30] shares this target. Description: Inhibition of aldose reductase from rat lens. Value ranges from 10 - 1300. The gist of the method: as §1
For test [31] the target is unchanged. Description: Inhibition of aldose reductase from rat lens. Value ranges from 140 - 580. An outline of the steps: as §1
The target is the same in test [32]. As to the kind of experiment: Inhibition of aldose reductase from rat lens. Value ranges from 280 - 490. The gist of the method: as §1
Test [33] shares this target. As to the kind of experiment: Inhibition of aldose reductase from rat lens. Value ranges from 50 - 650. The gist of the method: as §1
For test [34] the target is unchanged. Description: Inhibition of aldose reductase from rat lens. Value ranges from 10 - 520. An outline of the steps: as §1

Turning to `CC(=O)N(CC(=O)O)c1ccccc1`, the pIC50 in test [1] was 4.68.
The molecule `Nc1cccc(C(=O)NCC(=O)O)c1` showed an inhibition in test [2] of 36%.
Consider `O=C(O)CN(C(=O)c1ccccc1)c1cccc([N+](=O)[O-])c1`, for which, in test [3], the pIC50 was 6.07.
`O=C(O)CNC(=O)c1ccc(Cl)cc1` [4-CHLOROHIPPURIC ACID]: the pIC50 in test [4] was 3.26.
`O=C(O)CNC(=O)c1cccc([N+](=O)[O-])c1` showed an inhibition in test [2] of 32%.
In [5], `O=C(O)CNC(=O)c1ccc2ccccc2c1` showed a pIC50 of 4.40.
`O=C(O)Cn1c(=O)c2ccccc2c(=O)c2ccccc21` showed a pIC50 in [6] of 4.19.
For `Nc1ccccc1C(=O)NCC(=O)O`, the inhibition in [2] was found to be 16%.
In test [7], `CC(=O)N(CC(=O)O)c1cccc([N+](=O)[O-])c1` showed a negative logarithm of the IC50 (pIC50) of 4.57.
In test [2], `COc1ccc(C(=O)NC(C)C(=O)O)cc1` (stereo not drawn) had an inhibition of 38%.
In [8], `O=C(O)CN(C(=O)c1cccc2ccccc12)c1ccccc1` showed a pIC50 of 5.24.
In turn, `Cc1ccc(C(=O)NCC(=O)O)cc1` had a pIC50 in test [9] of 3.66.
Molecule `CC(=O)N(CC(=O)O)c1ccccc1C` showed an inhibition in test [2] of 14%.
In [10], `CC(=O)N(c1ccc(Cl)cc1)C(C)C(=O)O` (stereo not drawn) had a pIC50 of 3.96.
In [11], `COc1ccc(N(CC(=O)O)C(=O)c2ccccc2)cc1` had a pIC50 of 6.02.
In test [12], `O=C(O)CN(C(=O)c1ccccc1)c1ccccc1` gave a pIC50 of 5.02.
The molecule `CC(=O)N(CC(=O)O)c1ccc(C)cc1` showed a pIC50 in [13] of 4.82.
On to `COc1ccc(N(C(C)=O)C(C)C(=O)O)cc1` (stereo not drawn), for which, in [14], the pIC50 is 3.02.
Turning to `CC(=O)N(c1ccc(C)cc1)C(C)C(=O)O` (stereo not drawn), in [15], the pIC50 is 3.89.
`Nc1ccc(C(=O)NCC(=O)O)cc1` showed an inhibition in test [2] of 22%.
Take `CC(=O)N(CC(=O)O)c1ccc(Cl)cc1`: the negative-log IC50 (pIC50) in test [16] is 4.60.
Regarding `CC(=O)N(CC(=O)O)c1ccc(N)cc1`, the pIC50 in [17] was 4.26.
In turn, `CC(=O)N(CC(=O)O)c1ccc(O)cc1` had a pIC50 in test [18] of 4.47.
Consider `O=C(O)CNC(=O)c1ccccc1Cl`, for which the negative logarithm of the IC50 (pIC50) in [19] is 4.51.
With `O=C(O)CN1C(=O)c2cccc3cccc1c23`, the pIC50 in test [20] is 6.17.
Take `Cc1ccc(N(CC(=O)O)C(=O)c2ccccc2)cc1`: the pIC50 in test [21] was 5.52.
Take `COc1ccc(N(CC(=O)O)C(C)=O)cc1`: in test [22], the pIC50 is 4.10.
`O=C(O)CN(C(=O)c1cccc([N+](=O)[O-])c1)c1ccc([N+](=O)[O-])cc1`: the pIC50 in [23] is 6.89.
For `O=C(O)CN(C(=O)c1ccccc1)c1ccc(Cl)cc1`, the pIC50 in test [24] is 5.30.
In test [2], `CC(=O)N(CC(=O)O)c1cccc2ccccc12` had an inhibition of 20%.
Turning to `O=C(O)CN(C(=O)c1ccccc1)c1ccc2ccccc2c1`, in [25], the negative-log IC50 (pIC50) is 3.66.
`COc1ccc(C(=O)NCC(=O)O)cc1` showed a pIC50 in test [26] of 4.15.
The molecule `CC(=O)N(CC(=O)O)c1ccc([N+](=O)[O-])cc1` showed a pIC50 in test [27] of 5.24.
`CC(=O)N(CC(=O)O)c1cccc(C)c1` registered an inhibition in test [2] of 10%.
Take `O=C(O)Cn1c(=O)c2ccccc2c2ccccc21`: in test [28], the pIC50 is 4.97.
As to `CC(NC(=O)c1ccccc1)C(=O)O` (stereo not drawn), in test [2], the inhibition was 14%.
Turning to `O=C(O)CNC(=O)c1ccccc1[N+](=O)[O-]`, in test [29], the pIC50 is 4.24.
For the molecule `CC(=O)N(c1ccccc1)C(C)C(=O)O` (stereo not drawn), the pIC50 in test [30] is 3.70.
`Cc1ccc(C(=O)NC(C)C(=O)O)cc1` (stereo not drawn) gave an inhibition in test [2] of 19%.
`O=C(O)CNC(=O)c1ccc([N+](=O)[O-])cc1` gave a pIC50 in test [31] of 3.55.
Consider `O=C(O)CNC(=O)c1ccccc1` [HIPPURIC ACID], for which the negative-log IC50 (pIC50) in [32] is 3.48.
As for `O=C(O)CN(C(=O)c1ccccc1)c1cccc2ccccc12`, the pIC50 in test [33] is 3.64.
As to `O=C(O)CN1C(=O)c2ccccc2CCc2ccccc21`, the pIC50 in [34] is 4.10.
